Results gathered from unrelated publications.
Protocols differ between the studies behind these lines.
Target: Interferon-induced, double-stranded RNA-activated protein kinase (EIF2AK2, Homo sapiens, UniProt P19525)

Compound | observed | mode | technique | cells | tested at | measurement | value
Nc1ncnc2occ(-c3ccc(NC(=O)Nc4cc(C(F)(F)F)ccc4F)cc3)c12 | cell-free assay | inhibitor |  |  | 20 µM | remaining signal | 54%
CC/C(=N\NC(=O)NCc1cccc(O)c1)c1ccc(O)c(C)c1O | enzyme activity | inhibitor |  |  | 0.1 µM | inhibition | 8.7%
Cc1ccc(NC(=O)c2ccc(C)c(C(F)(F)F)c2)cc1C#Cc1nn(C2CCC(O)CC2)c2ncnc(N)c12 (centres unmarked) | cell-free assay |  |  |  | 10 µM | remaining signal | 75%
CC(C)(C)c1nc(-c2cccc(NS(=O)(=O)c3c(F)cccc3F)c2F)c(-c2ccnc(N)n2)s1 | enzyme activity | inhibitor | radiometric |  | 1 µM | remaining activity | 95%
CCCCNc1ncc2c(-c3ccc(F)cc3)nn(C[C@H]3CC[C@H](N)CC3)c2n1 | target engagement in cells | inhibitor | chemoproteomics |  | 20 mM | inhibition | 8.5%
CC(C)(C)c1nc2c(s1)c1nc(N)ncc1c1ccc(NS(=O)(=O)c3c(F)cccc3F)c(F)c12 | enzyme activity | inhibitor | radiometric |  | 1 µM | remaining activity | 93%
Cc1ccc(C(=O)Nc2ccc(CN3CCN(C)CC3)c(C(F)(F)F)c2)cc1C#Cc1cnc2cccnn12 | enzyme activity | inhibitor |  |  | 23.5 nM | remaining activity | 100%
Cc1cc(NC(=O)c2cccc3cc(-c4cccc5[nH]nc(N)c45)ccc23)ccc1F | enzyme activity | inhibitor |  |  | 0.1 µM | activity vs control | 106%
N#Cc1ccc(Nc2ccc3[nH]c(=O)[nH]c3c2)c(Cl)c1 | cell-free assay |  | competition with immobilised ligand |  | 1 µM | remaining binding | 57%
Cc1ccc(C(=O)NCc2ccsc2)cc1C#Cc1cn(C(C)C)c2ncnc(N)c12 | enzyme activity | inhibitor |  |  | 1 µM | activity vs control | 97%
CN1CC(Oc2cnc(C#N)cc2-c2ccn3nc(NC(=O)C4CC4)cc3c2)C1 | enzyme activity | inhibitor |  |  | 1 µM | inhibition | 14%
CNc1cc(Oc2cc(C(=O)Nc3cc(N4CCN(C)CC4)cc(C(F)(F)F)c3)ccc2C)ncn1 | target engagement in cells | inhibitor | chemoproteomics | Huh-7 | 1 µM | inhibition | -13%
Cc1cnc(NC2CCOCC2)nc1-n1cnc(C(=O)NC(CN)c2cc(F)cc(Cl)c2)c1 (centres unmarked) | enzyme activity | inhibitor | radiometric |  | 1 µM | remaining activity | 39%
Cc1nc(N2CC[C@@H](O)C2)ncc1-c1cc(C(F)(F)F)cc2[nH]ncc12 | binding |  | competition with immobilised ligand |  | 1 µM | remaining binding | 100%
c1ccc(CNc2nc(N3CCOc4ccccc43)nc3c2CCCC3)cc1 | target engagement in cells | inhibitor | chemoproteomics |  | 20 mM | inhibition | -5.4%
C[C@H]1CCN(c2nccc(-c3cnn4ncccc34)n2)C1 | binding |  |  |  | 1 µM | remaining binding | 100%
CC(C)CC(=O)N1CCc2nc(-c3ccc(Br)cc3)nc(N(C)Cc3ccccc3)c2C1 | cell-free assay |  | competition with immobilised ligand |  | 0.1 µM | remaining binding | 100%
